How the values were obtained:
[1] = target: T1, Glutamate NMDA receptor; Grin1/Grin2b (Rattus norvegicus) (UniProt P35439+Q00960); assay: Positive allosteric modulation of recombinant rat GluN1alpha/GluN2B receptor expressed in HEK293 cells assessed as potentiation of glutamate-induced current response at 30 uM at holding potential -60mV cotreated with 1 mM glutamate by whole cell voltage clamp method relative to control; format: cell-based
Method in brief: (§1)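 HEK293 cells expressing GluN1-1a/GluN2B, whole-cell voltage clamp at -60 mV, 21–25 °C. Compound at 30 µM was given in one of three ways: co-applied with 1 µM glutamate, co-applied with 1 mM glutamate, or pre-applied before 1 mM glutamate. Delivery by fast perfusion, DMSO 1% throughout. Potentiation relative to the control glutamate response.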

[2] = target: T1, Glutamate NMDA receptor; Grin1/Grin2b (Rattus norvegicus); assay: Positive allosteric modulation of recombinant rat GluN1alpha/GluN2B receptor expressed in HEK293 cells assessed as potentiation of glutamate-induced current response at 30 uM at holding potential -60mV cotreated with 1 uM glutamate by whole cell voltage clamp method relative to control; format: cell-based; method in brief: as §1
[3] = target: T1, Glutamate NMDA receptor; Grin1/Grin2b (Rattus norvegicus); assay: Positive allosteric modulation of recombinant rat GluN1alpha/GluN2B receptor expressed in HEK293 cells assessed as potentiation of glutamate-induced current response at 30 uM at holding potential -60mV pretreated with cells followed by 1 mM glutamate addition by whole cell voltage clamp method relative to control; format: cell-based; method in brief: as §1
[4] = target: T1, Glutamate NMDA receptor; Grin1/Grin2b (Rattus norvegicus); assay: Positive allosteric modulation of recombinant rat GluN1alpha/GluN2B receptor expressed in HEK293 cells assessed as potentiation of glutamate-induced current response at 1 to 100 uM at holding potential -60mV by whole cell voltage clamp method relative to control; format: cell-based
Method in brief: (§2)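 HEK293 cells transfected with GluN1-1a, the GluN2 subunit and GFP. Whole-cell voltage clamp at -60 mV, series resistance <10 MΩ, 80-90% compensation, room temperature (21–25 °C). Compound is co-applied with 1 µM glutamate by multibarrel fast perfusion (exchange ~10 ms). DMSO is held at 1% in all test and control solutions. Readout is % potentiation of the glutamate-evoked current.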

[5] = target: Glutamate NMDA receptor; Grin1/Grin2b (Rattus norvegicus, UniProt P35439+Q00960); assay: Positive allosteric modulation of recombinant rat GluN1alpha/GluN2B receptor expressed in HEK293 cells assessed as potentiation of glutamate-induced current response at holding potential -60mV by whole cell voltage clamp method; format: cell-based
Method in brief: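 HEK293 cells transfected with GluN1-1a, GluN2A, 2B, 2C or 2D and GFP cDNA. Whole-cell voltage clamp at -60 mV, 21–25 °C, series resistance <10 MΩ compensated 80–90%. Compound co-applied with 1 µM glutamate by fast multibarrel perfusion. DMSO 1% in all solutions. At least four cells per point.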

[6] = target: T1, Glutamate NMDA receptor; Grin1/Grin2b (Rattus norvegicus); assay: Positive allosteric modulation of recombinant rat GluN1alpha/GluN2B receptor expressed in HEK293 cells assessed as potentiation of glutamate-induced current response at 100 uM at holding potential -60mV by whole cell voltage clamp method relative to control; format: cell-based; method in brief: as §2
[7] = target: T2, Glutamate NMDA receptor; Grin1/Grin2a (Rattus norvegicus) (UniProt P35439+Q00959); assay: Positive allosteric modulation of recombinant rat GluN1alpha/GluN2A receptor expressed in HEK293 cells assessed as potentiation of glutamate-induced current response at 1 to 30 uM at holding potential -60mV by whole cell voltage clamp method relative to control; format: cell-based
Method in brief: (§3)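 HEK293 cells transfected with GluN1-1a, GluN2A, 2B, 2C or 2D and GFP cDNA. Whole-cell voltage clamp at -60 mV, 21–25 °C, series resistance <10 MΩ compensated 80–90%. Compound co-applied with 1 µM glutamate by fast multibarrel perfusion. DMSO 1% in all solutions. […] At least four cells per point.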

[8] = target: T1, Glutamate NMDA receptor; Grin1/Grin2b (Rattus norvegicus); assay: Positive allosteric modulation of recombinant rat GluN1alpha/GluN2B receptor expressed in HEK293 cells assessed as potentiation of glutamate-induced current response at 1 to 30 uM at holding potential -60mV by whole cell voltage clamp method relative to control; format: cell-based; method in brief: as §3
[9] = target: T3, Glutamate NMDA receptor; Grin1/Grin2c (Rattus norvegicus) (UniProt P35439+Q00961); assay: Positive allosteric modulation of recombinant rat GluN1alpha/GluN2C receptor expressed in HEK293 cells assessed as potentiation of glutamate-induced current response at 1 to 30 uM at holding potential -60mV by whole cell voltage clamp method relative to control; format: cell-based; method in brief: as §3
[10] = target: T4, Ionotropic glutamate receptor NMDA 1/2D (Rattus norvegicus) (UniProt P35439+Q62645); assay: Positive allosteric modulation of recombinant rat GluN1alpha/GluN2D receptor expressed in HEK293 cells assessed as potentiation of glutamate-induced current response at 1 to 30 uM at holding potential -60mV by whole cell voltage clamp method relative to control; format: cell-based; method in brief: as §3
[11] = target: Glutamate NMDA receptor; Grin1/Grin2a (Rattus norvegicus, UniProt P35439+Q00959); assay: Positive allosteric modulation of recombinant rat GluN1alpha/GluN2A receptor expressed in HEK293 cells assessed as potentiation of glutamate-induced current response at holding potential -60mV by whole cell voltage clamp method; format: cell-based; method in brief: as §3
[12] = target: Glutamate NMDA receptor; Grin1/Grin2c (Rattus norvegicus, UniProt P35439+Q00961); assay: Positive allosteric modulation of recombinant rat GluN1alpha/GluN2C receptor expressed in HEK293 cells assessed as potentiation of glutamate-induced current response at holding potential -60mV by whole cell voltage clamp method; format: cell-based; method in brief: as §3
[13] = target: Ionotropic glutamate receptor NMDA 1/2D (Rattus norvegicus, UniProt P35439+Q62645); assay: Positive allosteric modulation of recombinant rat GluN1alpha/GluN2D receptor expressed in HEK293 cells assessed as potentiation of glutamate-induced current response at holding potential -60mV by whole cell voltage clamp method; format: cell-based; method in brief: as §3
[14] = target: T2, Glutamate NMDA receptor; Grin1/Grin2a (Rattus norvegicus); assay: Positive allosteric modulation of recombinant rat GluN1alpha/GluN2A receptor expressed in HEK293 cells assessed as potentiation of glutamate-induced current response at 30 uM at holding potential -60mV by whole cell voltage clamp method relative to control; format: cell-based; method in brief: as §3
[15] = target: T1, Glutamate NMDA receptor; Grin1/Grin2b (Rattus norvegicus); assay: Positive allosteric modulation of recombinant rat GluN1alpha/GluN2B receptor expressed in HEK293 cells assessed as potentiation of glutamate-induced current response at 30 uM at holding potential -60mV by whole cell voltage clamp method relative to control; format: cell-based; method in brief: as §3
[16] = target: T3, Glutamate NMDA receptor; Grin1/Grin2c (Rattus norvegicus); assay: Positive allosteric modulation of recombinant rat GluN1alpha/GluN2C receptor expressed in HEK293 cells assessed as potentiation of glutamate-induced current response at 30 uM at holding potential -60mV by whole cell voltage clamp method relative to control; format: cell-based; method in brief: as §3
[17] = target: T4, Ionotropic glutamate receptor NMDA 1/2D (Rattus norvegicus); assay: Positive allosteric modulation of recombinant rat GluN1alpha/GluN2D receptor expressed in HEK293 cells assessed as potentiation of glutamate-induced current response at 30 uM at holding potential -60mV by whole cell voltage clamp method relative to control; format: cell-based; method in brief: as §3
[18] = target: Glutamate NMDA receptor (Rattus norvegicus) (UniProt P35439+Q00959+Q00960+Q00961+Q62645+Q8VHN2+Q9R1M7); assay: Positive allosteric modulation of NMDAR in rat hippocampal neuron assessed as potentiation of NMDA-induced current response at 30 uM by whole cell voltage clamp method relative to control
Method in brief: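 Native NMDARs in cultured hippocampal neurons, whole-cell voltage clamp at -60 mV, 21–25 °C. Bath also held 10 µM CNQX, 10 µM bicuculline, 0.5 µM TTX. Compound co-applied with 1 µM glutamate by fast perfusion (~10 ms exchange). DMSO 1% throughout. Potentiation relative to control glutamate response.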

[19] = species: Rattus norvegicus; assay: Positive allosteric modulation of AMPAR in rat hippocampal neuron assessed as potentiation of AMPA-induced current response at 30 uM in presence of cyclothiazide by whole cell voltage clamp method relative to control
Method in brief: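 Cultured hippocampal neurons, whole-cell voltage clamp at -60 mV, room temperature (21–25 °C). AMPAR current evoked by 5 µM AMPA; bath also held 10 µM cyclothiazide, 50 µM D-AP5, 10 µM bicuculline, 0.5 µM TTX. Compound co-applied by fast multibarrel perfusion. DMSO 1% in all test and control solutions. Effect expressed relative to control response.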

[20] = species: Rattus norvegicus; assay: Positive allosteric modulation of GABAR in rat hippocampal neuron assessed as potentiation of GABA-induced current response at 30 uM in presence of cyclothiazide by whole cell voltage clamp method relative to control

## CC(=O)[C@H]1CC[C@H]2[C@@H]3CC=C4C[C@@H](OC(=O)CCCCC(=O)O)CC[C@]4(C)[C@H]3CC[C@]12C
[1]
  Activity: 75%
[2]
  Activity: 136%
[3]
  Activity: 134%
[4]
  Emax: 151%
[5]
  EC50: 8.5 to 9.1 µM
[6]
  Activity: 614%
[7]
  Emax: 203%
[8]
  Emax: 157%
[9]
  Emax: 145%
[10]
  Emax: 115%
[11]
  EC50: 8.9 µM
[12]
  EC50: 10.4 µM
[13]
  EC50: 13 µM
[14]
  Activity: 192%
[15]
  Activity: 137%
[16]
  Activity: 118%
[17]
  Activity: 88%
[18]
  Activity: 138%
[19]
  Activity: -7%
[20]
  Activity: -90%

Reference: ChEMBL document CHEMBL4219253, “Positive Modulators of the N-Methyl-d-aspartate Receptor: Structure-Activity Relationship Study of Steroidal 3-Hemiesters” (J Med Chem, 2018)
